Measurements: paper PMC6453127 (Biochimica et biophysica acta. General subjects, 2017)
pIC50, pKd: −log10 of the molar value. Entries after “also recorded” stand apart in the source; their conditions may differ.

How the values were obtained:
GST-Hsp90α CTD [1] = molecular target: T1, GST-Hsp90α CTD (Homo sapiens, UniProt P07900); test: BS3 crosslinking assay, GST-Hsp90α CTD; assay type: biochemical; details: 2 μM protein; NSC145366 10 μM to 100 μM
DU-145 = test: NCI-60 screen, DU-145 prostate cancer cell line; assay type: cell-based, human; details: NCI re-screen
In short: (§1)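 NCI Developmental Therapeutics Program re-screen, 5-concentration dose response. Growth measured by SRB staining.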

His6-Hsp90β CTD = His6-Hsp90β CTD (Homo sapiens, UniProt P08238); test: BS3 crosslinking dimerization/oligomerization assay, His6-Hsp90β CTD; assay type: biochemical; details: 2 μM protein; BS3 crosslinker
His6-Hsp90β CTD, sequence (P08238 530-724): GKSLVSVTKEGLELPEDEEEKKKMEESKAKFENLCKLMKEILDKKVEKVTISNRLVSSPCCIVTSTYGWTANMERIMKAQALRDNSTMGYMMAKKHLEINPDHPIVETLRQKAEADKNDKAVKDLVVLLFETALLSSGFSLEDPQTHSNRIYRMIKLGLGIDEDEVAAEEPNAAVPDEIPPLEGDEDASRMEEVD

Hsp70 = Hsp70 (Homo sapiens, UniProt P0DMV8); test: Transcreener ADP Hsp70 ATPase assay; assay type: biochemical; details: 0.5 μM Hsp70; up to 200 μM
Hsp70, sequence (P0DMV8 whole entry): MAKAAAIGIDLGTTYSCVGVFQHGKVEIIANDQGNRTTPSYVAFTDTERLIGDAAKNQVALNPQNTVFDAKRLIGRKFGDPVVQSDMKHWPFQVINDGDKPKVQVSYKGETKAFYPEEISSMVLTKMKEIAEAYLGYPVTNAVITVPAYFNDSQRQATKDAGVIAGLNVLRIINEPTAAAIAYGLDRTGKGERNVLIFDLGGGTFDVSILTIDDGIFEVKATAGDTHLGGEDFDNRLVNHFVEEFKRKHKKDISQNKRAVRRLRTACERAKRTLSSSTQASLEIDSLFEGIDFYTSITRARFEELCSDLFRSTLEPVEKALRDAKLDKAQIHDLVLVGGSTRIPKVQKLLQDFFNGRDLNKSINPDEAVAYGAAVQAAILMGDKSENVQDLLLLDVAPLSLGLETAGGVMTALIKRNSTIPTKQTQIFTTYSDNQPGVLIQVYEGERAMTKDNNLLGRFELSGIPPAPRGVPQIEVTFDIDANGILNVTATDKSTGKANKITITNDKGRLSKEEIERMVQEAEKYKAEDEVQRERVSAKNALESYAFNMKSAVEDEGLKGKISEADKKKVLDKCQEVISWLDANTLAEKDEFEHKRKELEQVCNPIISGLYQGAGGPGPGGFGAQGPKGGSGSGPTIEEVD
In short: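 Stopped with EDTA stop-and-detect buffer containing ADP² antibody-IRDye QC-1 and 8 nM ADP Alexa594 tracer, 1 h at RT. Endpoint fluorescence intensity read. Three experiments, four-parameter logistic fit.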

Hsp90β [2] = molecular target: T2, Hsp90β (Homo sapiens, UniProt P08238); test: Competitive displacement of FITC-GA; assay type: binding; details: competitor 3 nM to 3 μM; 60 nM Hsp90β, 5 nM FITC-GA
T2 sequence (P08238 whole entry): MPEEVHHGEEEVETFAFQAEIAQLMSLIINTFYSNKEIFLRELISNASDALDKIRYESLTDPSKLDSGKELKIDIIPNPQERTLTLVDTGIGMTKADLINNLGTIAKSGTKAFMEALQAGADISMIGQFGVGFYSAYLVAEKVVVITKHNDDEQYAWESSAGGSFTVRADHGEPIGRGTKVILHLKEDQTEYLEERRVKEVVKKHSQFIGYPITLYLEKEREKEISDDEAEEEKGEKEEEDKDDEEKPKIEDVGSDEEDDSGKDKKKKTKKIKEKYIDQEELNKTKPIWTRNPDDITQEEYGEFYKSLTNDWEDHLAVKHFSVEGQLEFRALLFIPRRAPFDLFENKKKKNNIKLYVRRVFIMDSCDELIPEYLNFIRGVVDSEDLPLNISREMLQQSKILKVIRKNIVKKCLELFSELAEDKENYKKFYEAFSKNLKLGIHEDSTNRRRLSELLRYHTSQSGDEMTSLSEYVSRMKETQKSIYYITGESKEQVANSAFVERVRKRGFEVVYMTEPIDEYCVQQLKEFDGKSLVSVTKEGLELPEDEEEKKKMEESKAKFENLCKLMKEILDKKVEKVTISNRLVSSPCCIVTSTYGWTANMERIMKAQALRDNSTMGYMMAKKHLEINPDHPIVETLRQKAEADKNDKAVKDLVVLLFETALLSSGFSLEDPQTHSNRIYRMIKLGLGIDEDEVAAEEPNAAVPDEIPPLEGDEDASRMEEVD

GST-Hsp90α NTD (9–236) = GST-Hsp90α NTD (9–236) (Homo sapiens, UniProt P07900); test: DARTs assay with GST-Hsp90α NTD; assay type: binding; details: 200 μM compound
full-length Hsp90α = full-length Hsp90α (Homo sapiens, UniProt P07900); test: BS3 crosslinking assay, full length Hsp90α; assay type: biochemical; details: 2 μM protein; BS3 crosslinker
In short: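 Full-length Hsp90α used at 2 μM in 50 mM NaPO₄ and 150 mM NaCl, preincubated with compound for 1 h at room temperature. BS3 crosslinker added at 66–200 μM final for 1 h at RT, then quenched with 50 mM Tris-HCl pH 7.5 for 15 min. Analysed by 10% SDS-PAGE and western blot.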

GST-Hsp90α CTD [3] = molecular target: T1, GST-Hsp90α CTD; test: ADH aggregation; assay type: biochemical
In short: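 Reaction: 6.2 μM equine ADH, with or without 500 nM GST-Hsp90α CTD and compound. Aggregation induced at 55 °C, read as absorbance at 360 nm every minute for 90 min. The 90-min endpoint was used, with the mean of ADH alone set to 100%. Three independent experiments.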

LNCaP cells [4] = test: Cytotoxicity to LNCaP cells; assay type: cell-based; details: 5 μM; data not shown
LNCaP cells [5] = test: Western blot of Hsp90 clients and heat shock proteins in LNCaP cells; assay type: cell-based; details: 48 h
In short: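 ATCC LNCaP cells kept in ATCC-recommended medium, authenticated and used within 20 passages. Cells treated for 48 h, trypsinised, PBS-washed and lysed in RIPA with protease inhibitors, 1 mM PMSF, 0.1% Triton X-100 and 1 mM DTT. Protein measured by Bradford before western blot. Band intensities of treated samples expressed as percentage of vehicle.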

Hsp90α = Hsp90α (Homo sapiens, UniProt P07900); test: DARTs assay, full-length recombinant Hsp90α, pronase proteolysis; assay type: binding; details: 200 μM compound
Hsp90 CTD = test: DTT-induced insulin aggregation chaperone assay; assay type: biochemical; details: 100 μM compound; 10 μM Hsp90 CTD
In short: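 200 μM insulin preincubated with 10 μM Hsp90 CTD, with or without compound, in 10 mM NaPO₄ and 100 mM NaCl at 30 °C for 1 h. Aggregation induced with 20 mM DTT and followed by absorbance at 650 over 40 min in a plate reader.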

[6] = mouse xenograft models; ref http://dtp.cancer.gov; cited from earlier work
PC3 = test: NCI-60 screen, PC3 prostate cancer cell line; assay type: cell-based, human; details: NCI re-screen
In short: as §1

BSA = BSA (Bos taurus, UniProt P02769); test: Crosslinking specificity control with BSA; assay type: biochemical
BSA, sequence (P02769 25-607): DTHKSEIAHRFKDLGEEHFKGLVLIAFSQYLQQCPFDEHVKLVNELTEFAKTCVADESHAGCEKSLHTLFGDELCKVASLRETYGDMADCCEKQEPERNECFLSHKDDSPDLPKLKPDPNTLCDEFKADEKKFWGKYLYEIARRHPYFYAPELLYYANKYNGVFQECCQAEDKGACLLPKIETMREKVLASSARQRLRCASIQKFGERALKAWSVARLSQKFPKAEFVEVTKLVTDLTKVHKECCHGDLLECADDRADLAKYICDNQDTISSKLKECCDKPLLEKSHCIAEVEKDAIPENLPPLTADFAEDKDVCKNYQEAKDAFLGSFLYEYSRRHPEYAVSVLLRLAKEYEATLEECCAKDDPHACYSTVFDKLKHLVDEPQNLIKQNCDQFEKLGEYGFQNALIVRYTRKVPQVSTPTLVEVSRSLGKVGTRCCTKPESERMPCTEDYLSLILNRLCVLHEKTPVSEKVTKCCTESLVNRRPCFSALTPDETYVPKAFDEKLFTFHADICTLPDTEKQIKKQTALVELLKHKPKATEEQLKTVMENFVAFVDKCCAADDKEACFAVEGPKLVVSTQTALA

GST-Hsp90α CTD [7] = molecular target: T1, GST-Hsp90α CTD; test: ATP-agarose pulldown, Hsp90 CTD; assay type: binding; details: 200 μM compound, 6 μM CTD
Hsp90β [8] = molecular target: T2, Hsp90β; test: Transcreener ADP Hsp90 ATPase assay; assay type: biochemical; details: read-out: IC50, Hsp90β ATPase function; 0.5 μM Hsp90β, 250 μM ATP, 37 °C 30 min
Hsp90β [9] = molecular target: T2, Hsp90β; test: Microscale thermophoresis; assay type: binding; details: read-out: Kd (MST); labeled Hsp90β 40 nM
GST-Hsp90α NTD [10] = molecular target: T3, GST-Hsp90α NTD (Homo sapiens, UniProt P07900); test: ATP-agarose pulldown, Hsp90 NTD; assay type: binding; details: 200 μM compound, 6 μM NTD
GST-Hsp90α CTD (626–732) = GST-Hsp90α CTD (626–732) (Homo sapiens, UniProt P07900); test: DARTs assay with GST-Hsp90α CTD; assay type: binding; details: 200 μM compound
Lewis lung carcinoma = details: 3.12 mg/kg; Lewis lung carcinoma mouse model; ref http://dtp.cancer.gov; cited from earlier work
Hsp90 = test: Luciferase refolding assay in rabbit reticulocyte lysate; assay type: biochemical
In short: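 Recombinant luciferase at 100 μg/mL in Tricine pH 7.8 buffer (MgCl₂, DTT, EDTA, 10% glycerol, 10 mg/mL BSA), heat-denatured at 41 °C for 30 min. Then added to rabbit reticulocyte lysate preincubated at 30 °C with compound. Aliquots taken every 15 min for 90 min into luciferase reagent and luminescence read. DMSO at 90 min set to 100%. Triplicate.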

GST-Hsp90α NTD [11] = molecular target: T3, GST-Hsp90α NTD; test: BS3 crosslinking assay, GST-Hsp90α NTD; assay type: biochemical; details: 2 μM protein
In short: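 2 μM protein buffer-exchanged into 50 mM NaPO₄ and 150 mM NaCl, then preincubated with compound for 1 h at room temperature. BS3 added at 66–200 μM final for 1 h at RT, then quenched with 50 mM Tris-HCl pH 7.5 for 15 min. Boiled in SDS dye, run on 10% SDS-PAGE, western-blotted and probed with anti-GST antibody.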

CC(C)(C)CC(C)(C)NCC(O)COc1ccc(C(C)(C)c2ccc(OCC(O)CNC(C)(C)CC(C)(C)C)cc2)cc1.Cl (stereo not drawn) [NSC145366, 1-(4-(2-(4-(2-hydroxy-3-(2,4,4-trimethylpentan-2-ylami-no)propoxy)phenyl)propan-2-yl)phenoxy)-3-(2,4,4-trimethylpentan-2-ylamino)propan-2-ol hydrochloride]
oligomerization state of GST-Hsp90α CTD (crosslinking) (GST-Hsp90α CTD [1]): induced CTD oligomerization increases in a dose dependent manner
GI50 (DU-145): 1380 nM
oligomerization state of His6-Hsp90β CTD (crosslinking) (His6-Hsp90β CTD): even higher order oligomerized species; also recorded: CTD monomer band was eliminated
inhibition of Hsp70 ATPase function (Hsp70): no inhibitory activity up to 200 μM
competition with FITC-GA binding to Hsp90β (Hsp90β [2]): does not compete with FITC-GA binding
protection of Hsp90 NTD from pronase degradation (DARTs) (GST-Hsp90α NTD (9–236)): no protection observed
oligomerization state of full-length Hsp90α (crosslinking) (full-length Hsp90α): presence of a higher-order oligomer
level of ADH aggregation, dose dependence (GST-Hsp90α CTD [3]; 10 μM to 40 μM): increases the level of ADH aggregation in a dose dependent manner
inhibition of Hsp90 CTD chaperone (anti-aggregation) activity, ADH aggregation assay (GST-Hsp90α CTD [3]; 40 μM compound, 500 nM Hsp90 CTD, 55 °C, end point 90 min): completely eliminates CTD chaperone activity
cytotoxicity to LNCaP cells (LNCaP cells [4]): completely cytotoxic
induction of classical heat shock response (Hsp70, Hsp27, Hsp40) (LNCaP cells [5]): not detectable
AR expression level compared to DMSO (LNCaP cells [5]; 1 μM and 3 μM): 50%
Akt expression (LNCaP cells [5]; 1 μM and 3 μM): do not show significant downregulation
BRAF expression (LNCaP cells [5]; 1 μM and 3 μM): do not show significant downregulation
BRCA1 expression level compared to DMSO (LNCaP cells [5]; 3 μM): 15%
Hsp40 expression (LNCaP cells [5]; 3 μM): only appears to induce Hsp40 expression after 48 h cellular treatment at the highest concentration
protection of Hsp90α from pronase degradation (DARTs) (Hsp90α): protection of Hsp90α was clearly observed
inhibition of CTD chaperone activity, insulin aggregation (Hsp90 CTD): inhibits CTD chaperone activity
toxic dose [6]: ≥ 6.25 mg/kg
GI50 (PC3): 1850 nM
oligomerization of BSA (BSA): does not induce oligomerization of BSA
inhibition of CTD binding to ATP-agarose (GST-Hsp90α CTD [7]): does not disrupt NTD or CTD binding to ATP
pIC50 (Hsp90β [8]): ~3.96
pKd (Hsp90β [9]): ~5.42
inhibition of NTD binding to ATP-agarose (GST-Hsp90α NTD [10]): does not disrupt NTD or CTD binding to ATP
protection of Hsp90 CTD from pronase degradation (DARTs) (GST-Hsp90α CTD (626–732)): protects the Hsp90 CTD from pronase degradation
antitumor activity, treated/control (Lewis lung carcinoma): 68%
level of inhibition of luciferase refolding compared with Cm A1 (Hsp90; 25 and 50 μM): greater than C-terminal inhibitor Cm A1
luciferase refolding (luciferase activity vs vehicle) (Hsp90; rabbit reticulocyte lysate, 90 min): decreased luciferase activity as compared to vehicle treated lysates
oligomerization of GST-Hsp90α NTD (crosslinking) (GST-Hsp90α NTD [11]): no effect on oligomerization of the NTD
